In brackets after ≈: the same amount, converted by molar mass.

Common to all, as to assay type: functional
Experiment [1] has as its system Staphylococcus aureus. The experiment can be described thus: Antimicrobial activity against methicillin-resistant Staphylococcus aureus COL grown at 15 degC and measured at 15 degC by Etest.
For experiment [2], the system named is Staphylococcus aureus. Description: Antimicrobial activity against Staphylococcus aureus BD2 harboring wild-type cspB gene by Etest. The method in brief:
(§1)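 MIC by Etest strip (daptomycin, gentamicin, teicoplanin, trimethoprim-sulfamethoxazole), following the manufacturer's protocol with changes. Inoculum came from cells grown in TSB at 37°C for at least 20 h.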

Experiment [3] has as its system Staphylococcus aureus. Description: Antimicrobial activity against methicillin-resistant Staphylococcus aureus COL grown at 15 degC and measured at 37 degC by Etest. Put shortly:
(§2)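 Strain COL was grown in TSB at 37°C to mid-log phase, split into equal halves, and kept 1 h at 37°C (control) or 15°C (cold shock). Etest strips for daptomycin, gentamicin or trimethoprim-sulfamethoxazole were then applied per the manufacturer.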

The subject of experiment [4] is Staphylococcus aureus. The experiment can be described thus: Antimicrobial activity against methicillin-resistant Staphylococcus aureus COL grown at 37 degC and measured at 37 degC by Etest. Put shortly:
as §2

Experiment [5] concerns Staphylococcus aureus. The experiment can be described thus: Antimicrobial activity against methicillin-resistant Staphylococcus aureus COL grown at 37 degC and measured at 15 degC by Etest. Put shortly: as §2
The test system of experiment [6] is Staphylococcus aureus. The experiment can be described thus: Ratio of MIC for methicillin-resistant Staphylococcus aureus COL grown at 15 degC and measured at 37 degC to MIC for methicillin-resistant Staphylococcus aureus COL grown at 15 degC and measured at 15 degC by Etest.
In experiment [7] the test system is Staphylococcus aureus. Description: Antimicrobial activity against methicillin-resistant Staphylococcus aureus isolate COL by Etest. Put shortly:
as §1

Experiment [8] has as its system Staphylococcus aureus. The experiment can be described thus: Ratio of MIC for methicillin-resistant Staphylococcus aureus COL grown at 37 degC and measured at 37 degC to MIC for methicillin-resistant Staphylococcus aureus COL grown at 37 degC and measured at 15 degC by Etest.
Experiment [9] deals with Staphylococcus aureus. The experiment can be described thus: Antimicrobial activity against Staphylococcus aureus BD1 harboring aphA-3 insertion in cspB gene by Etest. Put shortly: as §1

As for `CCCCCCCCCC(=O)N[C@@H](Cc1c[nH]c2ccccc12)C(=O)N[C@H](CC(N)=O)C(=O)N[C@@H](CC(=O)O)C(=O)N[C@@H]1C(=O)NCC(=O)N[C@@H](CCCN)C(=O)N[C@@H](CC(=O)O)C(=O)N[C@H](C)C(=O)N[C@@H](CC(=O)O)C(=O)NCC(=O)N[C@H](CO)C(=O)N[C@@H]([C@H](C)CC(=O)O)C(=O)N[C@@H](CC(=O)c2ccccc2N)C(=O)O[C@@H]1C`, the minimal inhibitory concentration (MIC) is 0.63 mg/L (≈ 0.389 µM) in [1]; 2 mg/L (≈ 1.23 µM) in [2]; 1.5 mg/L (≈ 0.926 µM) in experiment [3]; 1.5 mg/L (≈ 0.926 µM) in experiment [4]; 0.46 mg/L (≈ 0.284 µM) in [5]; 1.5 mg/L (≈ 0.926 µM) in experiment [7]. In addition, in [9], inhibition of growth (MIC) required 0.064 mg/L (≈ 0.0395 µM). Moreover, the results for the Ratio in experiment [6] and in experiment [8] were 2.4 and 4, respectively.
Take `CC(=O)N[C@@H]1[C@H](Oc2c3cc4cc2Oc2ccc(cc2Cl)[C@@H](O[C@@H]2O[C@@H](CO)[C@@H](O)[C@H](O)[C@@H]2NC(C)=O)[C@@H]2NC(=O)[C@H](NC(=O)[C@@H]4NC(=O)[C@H]4NC(=O)[C@@H](Cc5ccc(c(Cl)c5)O3)NC(=O)[C@H](N)c3ccc(O)c(c3)Oc3cc(O)cc4c3)c3ccc(O)c(c3)-c3c(O[C@H]4O[C@H](CO)[C@@H](O)[C@@H](O)[C@@H]4O)cc(O)cc3[C@@H](C(=O)O)NC2=O)O[C@@H](CO)[C@@H](O)[C@@H]1O`: the minimum inhibitory concentration (MIC) was 2 mg/L (≈ 1.13 µM) in experiment [2], 3 mg/L (≈ 1.7 µM) in experiment [7] and 0.75 mg/L (≈ 0.424 µM) in experiment [9].
Take GENTAMICIN: the MIC in [1] came out at 0.29 mg/L; in experiment [2], 0.38 mg/L; in experiment [3], 0.38 mg/L; in experiment [4], 0.34 mg/L; in experiment [5], 0.21 mg/L; in [7] it was 0.38 mg/L. In addition, inhibition of growth in [9] (MIC) required 32 mg/L.
